From article PMC4361903 (Blood, 2010)
Where no end group is shown, it is not given here. [ ]: non-standard residue; d: D form. pY = N[C@@H](Cc1ccc(OP(=O)(O)O)cc1)C(=O)O

What was measured:
Syk (platelet) = Syk (platelet) (UniProt P43405); assay: biotinylated peptide pull-down, Syk blot; details: reference: pY7 31-mer peptide; sites T9
[1] = target: dually phosphorylated peptide based on the human FcRγ-chain ITAM, biotinylated (human) (UniProt P30273); assay: SPR
[2] = test system: GPVI and FcRγ-chain with mutated C-terminal ITAM tyrosine; format: cell-based; details: 10 μg/ml collagen, 6 hrs, 37°C; three separate experiments
Summary of the method: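 DT40 chicken B-cells (RPMI, 10% FBS, 1% chicken serum, 50μM β-mercaptoethanol) electroporated (350V, 500μF) with 2μg/ml each of GPVI and Myc-tagged FcRγ construct, 20μg NFAT-luciferase reporter and 2μg pEF6-lacZ. Live cells counted by trypan blue 20 h post-transfection. Luciferase normalised to β-galactosidase (triplicate readings), expressed as % wild-type response. Surface expression checked by anti-Myc flow cytometry.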

GPVI = details: cross-linking of GPVI; ref [8],[9]; cited from earlier work
[3] = target: tandem SH2 domains of Syk (Homo sapiens, UniProt P43405); assay: Surface plasmon resonance, binding of Syk tandem SH2 to immobilised peptide; details: SPR, 25°C, pH 7.4, SH2 domains 0-80μM
Syk C-SH2 domain = Syk C-SH2 domain (Homo sapiens, UniProt P43405); assay: Surface plasmon resonance, binding of Syk C-SH2 to immobilised peptide; details: SPR, 25°C, pH 7.4, SH2 domain 0-80μM
Syk N-SH2 domain = Syk N-SH2 domain (Homo sapiens, UniProt P43405); assay: Surface plasmon resonance, binding of Syk N-SH2 to immobilised peptide; details: SPR, 25°C, pH 7.4, SH2 domain 0-80μM
[4] = test system: single C-terminal SH2 domain of Syk; assay: Tryptophan fluorescence titration, Syk C-terminal SH2; format: binding; details: same concentration range as tandem SH2 titration; pH 7.5
[5] = target: Syk tandem SH2 domains (GST fusion protein); assay: other fluorescence titration
CLEC-2 = details: cross-linking of CLEC-2; ref [4],[6]; cited from earlier work

Chain of dually phosphorylated peptide based on the human FcRγ-chain ITAM, biotinylated (human) (P30273 54-82): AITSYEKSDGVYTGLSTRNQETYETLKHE

Molecule: CLEC-2 cytoplasmic tail, 1-31 (from UniProt Q9P126) pY7 pT9 31-mer peptide
- binding against the reference (Syk (platelet)): same

Molecule: Syk C-terminal SH2 domain (GST fusion protein) (domain or fragment)
- Kd [1]: 1.7 µM

Molecule: Syk N-terminal SH2 domain (GST fusion protein) (domain or fragment)
- Kd [1]: 19.7 µM

Molecule: Syk tandem SH2 domains (GST fusion protein) (domain or fragment)
- Kd [1]: 0.02 µM

Molecule: collagen
- NFAT activation by collagen, C-terminal ITAM tyrosine mutant [2]: abolished
- phosphorylation of FcRγ-chain ITAM tyrosines (GPVI): Src kinase-dependent phosphorylation of two conserved tyrosines

Molecule: non-phosphorylated CLEC-2 peptide: corresponding nonphosphorylated 13 amino acid peptide (MQDEDGYITLNIK; also: biotin, end not given here)
- detectable binding, tandem SH2 [3]: No detectable binding
- detectable binding, C-SH2 (Syk C-SH2 domain): No detectable binding
- detectable binding, N-SH2 (Syk N-SH2 domain): No detectable binding

Molecule: tyrosine phosphorylated CLEC-2 peptide: phosphorylated peptide based on the first 13 amino acids of the CLEC-2 tail, which includes the conserved MQDEDGYxxL sequence (MQDEDG[pY]ITLNIK; also: biotin, end not given here)
- binding to single C-terminal SH2 domain, tryptophan fluorescence [4]: unable to detect binding

Molecule: MQDEDG[pY]ITLNIK (also: biotinylated, end not given here)
- Kd [5]: 5.7 µM

B1: podoplanin: transmembrane protein podoplanin (protein, UniProt Q86YL7 23-162, looked up)
Podoplanin: ASTGQPEDDTETTGLEGGVAMPGAEDDVVTPGTSEDRYKSGLTTLVATSVNSVTGIRIEDLPTSESTVHAQEQSPSATASNVATSHSTEKVDGDTQTTVEKDGLSTVTLVGIIVGVLLAIGFIGAIIVVVMRKMSGRYSP
- platelet aggregation and secretion (CLEC-2): powerful platelet aggregation and secretion
